Experimental data: ChEMBL document CHEMBL4513216, “Probing the Open Global Health Chemical Diversity Library for Multistage-Active Starting Points for Next-Generation Antimalarials” (ACS Infect Dis, 2020)

Assay: Toxicity liver stage against HepG2, at 10uM
Format: cell-based
Parameters: test concentration 10 uM, cell line HepG2-A16-CD81EGFP
Conditions: human, HepG2-A16-CD81EGFP cells; read-out: INHIBITION
Outline: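 Uninfected HepG2-A16-CD81EGFP cells, 3 × 10^3 per well, 1536-well, plated on prespotted compound at 10 μM final, parasite-free screening media added to match infected plates; puromycin 10 μM positive, DMSO 0.5% negative; run in parallel with 48 h PbLuc assay at 37 °C, 5% CO2; viability by CellTiter-Glo luminescence, normalized to controls.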

In order of falling cytotoxicity at 10 µM:
1. O=C(Nc1ccc(F)cc1)NC1(CCO)CCOCC1  22.3%
2. O=c1n(CCNCc2ccc3ccccc3c2)nc2ccccn12  18.6%
3. Cc1ccc(-n2nc(C)cc2N)nn1  16%
4. CCS(=O)(=O)N1CCc2ccc(NC(=O)NCc3ccccc3)cc21  10.9%
5. Cc1ccc2c(c1)C(NC(=O)N(C)C)CC21CCN(C)CC1 (stereo not drawn)  10.4%
6. NC(=O)NC(=O)CNC1(c2ccc(Cl)cc2)CCC1  9.23%
7. Cc1cccnc1CCNC(=O)CC1C(=O)NCCN1CCC(C)C (stereo not drawn)  9.01%
8. Cc1nc(CN2CCN(C3CCOC3)Cc3cccnc32)cs1 (stereo not drawn)  8.91%
9. CCCn1ncc(C(=O)NCc2n[nH]c3c2CCCCC3)c1C  8.72%
10. CCc1noc(C(C)N2CCC(NS(=O)(=O)c3cccs3)CC2)n1 (stereo not drawn)  8.45%
11. N#Cc1ccc(C(=O)O)nc1C=Cc1cccc(F)c1  8%
12. CCc1nc(CC(=O)N2CCCC2CN2CCCC2)cs1 (stereo not drawn)  7.27%
13. CC(C)NC(=O)CNC(=O)N1CCc2c([nH]c3ccc(Cl)cc23)C1  7.15%
14. O=C([C@@H]1C[C@@H]2CCN(C3CCOCC3)C[C@@H]2O1)N1CCCC1  6.81%
15. CC(C)CCN(C)Cn1ncc2cn(-c3ccccc3)nc2c1=O  6.72%
16. Fc1ccc2[nH]c3c(c2c1)CCN1C(c2ccccn2)N2CCC31CC2 (stereo not drawn)  6.16%
17. O=C(CC1CNCCO1)N1CCC(c2cc(N3CCCC3)ncn2)CC1 (stereo not drawn)  5.81%
18. Cc1[nH]ncc1CCCNC(=O)N1CCN2CCCCC2C1 (stereo not drawn)  5.8%
19. O=c1cccnn1CC1CN(CC2CCCC2)Cc2nccn2C1 (stereo not drawn)  5.03%
20. O=C(C1CCCC1)N1CC(c2nc(Cc3ccccc3)no2)C1  4.84%
21. Cc1cc2c(cc1C)C(NC1CC1)CCCO2 (stereo not drawn)  4.57%
22. CC(C)Nc1nc(O)cc(C2CC(=O)N(C3CCCCC3)C2)n1 (stereo not drawn)  4.5%
23. CCCc1n[nH]c(C2CN(CCc3cccs3)CCO2)n1 (stereo not drawn)  4.1%
24. O=C(NCCCNc1ccc(C(F)(F)F)cn1)c1ccc(F)cc1F  3.61%
25. CC1CCCN(CCCNC(=O)Cc2csc(-c3ccoc3)n2)C1 (stereo not drawn)  3.39%
26. Cc1ccc(C(C)NC(=O)CSCC(N)=O)cc1 (stereo not drawn)  3.37%
27. CCC(C)(NCC(=O)NC(C)C)c1nccs1 (stereo not drawn)  3.26%
28. c1ccc(-c2noc(CN3CCCC(Cn4cncn4)C3)n2)nc1 (stereo not drawn)  3.12%
29. CC1CN(C(=O)c2ccn(C)c(=O)c2)c2ccccc2NC1=O (stereo not drawn)  2.94%
30. COCCNC(=O)c1cn(C(C)(C)C)c2ncccc12  2.74%
31. CN1C[C@H]2CCN(C(=O)NC3CCCC3)CC[C@H]2S1(=O)=O  2.66%
32. O=C(c1cscn1)N1CC[C@@H]2[C@@H]1CCN2C1CCOCC1  2.11%
33. Cc1ccc(C(C)NCCc2nccn2Cc2ccccc2)o1 (stereo not drawn)  1.98%
34. O=C(NC1CC1)N1CC[C@@H](O)[C@@H]1Cc1ccccc1  1.91%
35. Cc1cccc(CN2C[C@@H]3OCCN(C)[C@@H]3C2)n1  1.73%
36. Cn1cc(-c2cc(C(F)F)n3nc(CCC(=O)O)nc3n2)cn1  1.61%
37. CC(C)c1nc(CN2CCCN(Cc3nccn3C)CC2)no1  1.13%
38. O=C(C1CCC1)N1CCOc2cccc(F)c21  0.877%
39. N#CC1(NC(=O)Cn2nnc(-c3cc4ccccc4o3)n2)CCCC1  0.696%
40. Cc1ccc(C)c(Oc2ccc(CNC(=O)C3CNC(=O)N3)cn2)c1 (stereo not drawn)  0.577%
41. O=C(c1ccc(Cn2cnnn2)cc1)N1CCC(c2ccncc2)CC1  0.571%
42. Cc1ccc(OCCN(C)Cc2cscn2)cc1  0.51%
43. Cc1ccc(C(=O)Nc2cc(F)ccc2OCC2CCCO2)cn1 (stereo not drawn)  0.207%
44. CC1CCN(S(=O)(=O)c2cccn(CC(=O)NC(C)(C)C)c2=O)CC1  0.00219%
45. COCCNC(=O)NC(c1ccccc1)c1ccccc1OC (stereo not drawn)  -0.238%
46. Cc1noc(C)c1CN1CCO[C@H]2CN(Cc3cnn(C)c3)C[C@H]21  -0.292%
47. Cc1nc(C2CCCN(C(=O)CCCn3cccn3)C2)sc1C (stereo not drawn)  -0.317%
48. CCc1c(C)[nH]c(C2(N)CCCC2)nc1=O  -0.327%
49. Cc1ccc([C@@H]2CN(S(=O)(=O)C(C)C)C[C@H]2N(C)C)cc1  -0.368%
50. Cn1cc(C(=O)N2CCN(c3ccccc3)CC2)ccc1=O  -0.408%
51. COc1cccc(Nc2nc(C3CCCNC3)c3ccccn23)c1 (stereo not drawn)  -0.47%
52. COCc1noc(CN2CC(Cc3ccccc3)CC2=O)n1 (stereo not drawn)  -0.472%
53. CCN(C(=O)CN1CCCC1c1c(C)nn(C)c1OC)C1CC1 (stereo not drawn)  -0.54%
54. O=C(c1cccc(S(=O)(=O)NCCc2ccccn2)c1)N1CCOCC1  -0.764%
55. CC(CN1CCOCC1)NC(=O)c1cc(Cl)c2c(c1)OCCO2 (stereo not drawn)  -1.4%
56. CSCC(C)(O)CNS(=O)(=O)c1ccc(Br)cc1 (stereo not drawn)  -1.61%
57. Clc1ccc(-c2nc(CN3CCCC3Cn3cncn3)co2)cc1 (stereo not drawn)  -1.66%
58. COC1COC2(CCN(Cc3cccc(C#N)c3)CC2)C1 (stereo not drawn)  -1.75%
59. CC(C)(O)CCc1cccc(C(=O)NCCC2CCOC2)c1 (stereo not drawn)  -1.94%
60. CCCc1c(C(=O)N2CCN(Cc3ccccn3)CC2)cnn1C  -1.96%
61. CC(C)C(C(=O)N1CCCN(Cc2cscn2)CC1)n1cncn1 (stereo not drawn)  -2.1%
62. CC(=O)c1ccc(S(=O)(=O)Nc2cnn(C3CCOCC3)c2)cc1  -2.25%
63. CN(Cc1cc(C(C)(C)C)n[nH]1)C(=O)c1ccccc1C1CCNC1 (stereo not drawn)  -2.32%
64. COCCc1noc(Cn2ccc3ncccc3c2=O)n1  -2.59%
65. Cc1cc(C)n(-c2cncc(NCCNC(=O)C(C)C)n2)n1  -2.91%
66. O=C(NCC1CCOC1)c1csc(-c2ccc(F)cc2)n1 (stereo not drawn)  -3.06%
67. Cc1ccc(CNCC2CCN(CC(O)c3ccccc3)CC2)o1 (stereo not drawn)  -3.33%
68. COc1ccnc(N2CCN(CC(=O)N3CCC(C)CC3)CC2)n1  -3.63%
69. O=C(N1CCOCC1)[C@@]12CCO[C@@H]1CCN(CCN1CCCCC1)C2  -3.78%
70. Cc1cc(C2CCCN(C(=O)COc3cc(C)on3)C2)n[nH]1 (stereo not drawn)  -3.87%
71. O=C(CN1CCN(c2nccs2)CC1)Nc1cccnc1  -4.23%
72. Cc1cc(CN2CCN(C(=O)NCc3ccc(C)s3)CC2)on1  -4.56%
73. Cc1nc(C(C)N(C)Cc2nc(CCC(C)C)no2)c(C)s1 (stereo not drawn)  -4.76%
74. CNC(=O)[C@H]1C[C@@H]2CN(S(=O)(=O)c3cccc(F)c3)C[C@@H]2N1C  -4.94%
75. Cc1nc(CN(C)C2CCN(CC3CCCC3)C2)no1 (stereo not drawn)  -5%
76. CC(C)n1ncc2c1NC(=O)CC21C(=O)Nc2c(Cl)cc(Br)cc21 (stereo not drawn)  -5.15%
77. Cc1cc(C)n(C2CN(CC(O)c3ccc(C(F)(F)F)cc3)C2)n1 (stereo not drawn)  -5.94%
78. COCc1nc(NCC2CCS(=O)(=O)C2)c2cnn(C)c2n1 (stereo not drawn)  -5.97%
79. Cc1ccc(C(N)c2cccc(S(C)(=O)=O)c2)c(C)c1 (stereo not drawn)  -6.44%
80. c1ncn(CC2CCCN(Cc3cn4ccsc4n3)C2)n1 (stereo not drawn)  -7.04%
81. Cn1cccc1C(=O)N1CCC2(CC1)CC(N1CCOCC1)C2  -8.25%
82. O=C(O)CC(CC(=O)NCc1ccsc1)c1cccs1 (stereo not drawn)  -8.43%
83. Cc1ccc(C2CCCCCN2Cc2cn(C)nc2C)cc1 (stereo not drawn)  -8.56%
84. CC(C)(C)n1ncc2c(=O)[nH]c(N3CC(O)C3)nc21  -8.61%
85. COCc1nc(C(=O)N2CCCC2c2cccc(C)c2)cs1 (stereo not drawn)  -8.93%
86. Cc1ccc2oc(CN3CCC(C(=O)O)(n4ccnc4)CC3)c(C)c2c1  -9.06%
87. Cc1cccc(CSc2ncc(Br)c(C(=O)O)n2)c1  -9.41%
88. Cc1ncsc1C(=O)N(C)Cc1ccsc1  -9.8%
89. Cc1cnc(N2CC3(CCN(C(=O)c4ccoc4)C3)C2)nc1  -10.1%
90. COCCC(=O)N1CCCN(Cc2nccn2C(C)C)CC1  -10.1%
91. CC(=O)N1CCN(C(=O)C(C)OCC(F)(F)F)CC1 (stereo not drawn)  -10.8%
92. Cc1occc1CNC(=O)N1CCC(Cc2cnn(C)c2)C1 (stereo not drawn)  -11.1%
93. COCCCNC(=O)Nc1ccc(F)c(C(N)=O)c1  -12.9%
94. COCCCN1CCN(CCOC)C(C)C1 (stereo not drawn)  -13.4%
95. Cc1cccc(-c2ccc(C(=O)NCC3CCCOC3)c(=O)[nH]2)c1 (stereo not drawn)  -15.7%
96. COc1ncccc1CNC(=O)N1CCCC1c1ccsc1 (stereo not drawn)  -15.9%
97. CN1CCN(C2CCN(Cc3nnc(C(C)(C)C)o3)CC2)C1=O  -16.2%
98. Cc1nonc1CN(C)Cc1cnn(-c2ccc(F)cc2)c1  -16.3%
99. CC(C)CN1CCC(NC(=O)c2ccc(F)cc2Cl)CC1  -17.1%
100. Cc1cccc(N2CCC(NC(C)c3cccs3)CC2)n1 (stereo not drawn)  -17.2%
101. COCCN1CC[C@@H]2O[C@@H](COCC(=O)N3CCCC3)CC[C@@H]21  -18.1%
102. Cc1cnn(CC2CCCCN2c2nn3cc(C)nc3s2)c1 (stereo not drawn)  -18.4%
103. CC(C)c1noc(CN2CCC(c3ccnn3CCO)CC2)n1  -18.6%
104. Cc1ccc(CC(=O)N2CCCN(Cc3nccn3C)CC2)cn1  -22.3%
105. COc1ccc(Cl)cc1-c1cc(NC(=O)C2COCCO2)[nH]n1 (stereo not drawn)  -29.1%
106. Cn1cnnc1CN1CCC2(CCCN(C3CCCCC3)C2=O)C1 (stereo not drawn)  -117%
107. CCCS(=O)(=O)N1Cc2nccn2CC(Cn2cccn2)C1 (stereo not drawn)  -120%
108. CN(C)c1nccc(N2CCO[C@H]3CN(Cc4ccco4)C[C@H]32)n1  -122%
109. O=C1COC2(CCN(Cc3ccoc3)CC2)CN1c1ccccc1  -122%
110. CN(C)C(=O)[C@@H]1C[C@H]2OCC[C@H]2N(CCOc2ccc(Cl)cc2)C1  -124%
111. COCCC1(CO)CCCN(Cc2ccncc2)C1 (stereo not drawn)  -141%
112. CCn1nc(C)c(NC(=O)CN(C)C(C)c2nccs2)c1C (stereo not drawn)  -143%
113. Cc1nc(O)cc(CCNc2nccc(CCC(F)(F)F)n2)n1  -149%
